# Screening data from PubChem BioAssay.
# Shown are actives, neighbours in structure and some others; about 3.2% of the full set was active somewhere.
# NR2E3 ag-1 = inhibitors of NR2E3-RetCOR corepressor binding, primary screen, NR2E3 agonist project, biochemical, TR-FRET, GST-NR2E3, biotin-RetCOR. Photoreceptor-specific nuclear receptor (Homo sapiens), Q9Y5X4. 1536-well. inhibition of corepressor binding, % at 4.78 µM. 0.12% of 320,000 active. AID 2300, 2010;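 active = percent inhibition above the cutoff of mean plus 3 SD of all tested compounds, set per screening campaign, cut at about 20% in these data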;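 also: 0% = DMSO wells and 100% = biotin wells as full block of FRET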
#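 Assay system: NR2E3–RetCOR corepressor complex. Quantity: 1.35 nM GST-NR2E3. Buffer or medium: pH 7.5 Tris-based buffer. Reagent: biotinylated RetCOR corepressor at 7 nM final. Schedule: 5 h at 4 °C. Detection: TR-FRET, emission read at 617 and 671 nm. Replicates: one well per compound, singlicate testing.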
# DAX1 inh-1 = DAX1 (NR0B1) inhibitors, primary screen, cell-based, HEK293, Gal4-DAX1, luciferase luminescence; inhibition, % at 6.75 µM; AID 504766, 2011; Nuclear receptor subfamily 0 group B member 1 (Homo sapiens), P51843; HEK293 Gal4-DAX1 luciferase reporter; 0.99% of 340,000 active;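 active = inhibition above the mean over all tested compounds plus 3 SD, cut at about 4.2% in these data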;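 also: 0% = DAX1-transfected cells with DMSO and 100% = empty-vector control cells with DMSO; inhibition shows as a rise in luminescence from relieved DAX1 repression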
# JMJD2C inh = inhibitors of GASC-1 histone demethylase, primary screen, biochemical, fluorescence, DELFIA europium; Lysine-specific demethylase 4C (Homo sapiens), Q9H3R0; GST-JMJD2C(1-420) H3K9me3 demethylation; inhibition, % at 2.35 µM; 0.069% of 330,000 active; AID 2099, 2009;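 active = more than half of a compound's replicate wells show inhibition beyond 50%, single wells judged on their own value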;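 also: signal counts dimethyl H3K9 product captured on neutravidin plate; 0% = median of DMSO wells and 100% = 0.3 times that DMSO median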
# Target sequence (Q9H3R0 1-420 limits assumed): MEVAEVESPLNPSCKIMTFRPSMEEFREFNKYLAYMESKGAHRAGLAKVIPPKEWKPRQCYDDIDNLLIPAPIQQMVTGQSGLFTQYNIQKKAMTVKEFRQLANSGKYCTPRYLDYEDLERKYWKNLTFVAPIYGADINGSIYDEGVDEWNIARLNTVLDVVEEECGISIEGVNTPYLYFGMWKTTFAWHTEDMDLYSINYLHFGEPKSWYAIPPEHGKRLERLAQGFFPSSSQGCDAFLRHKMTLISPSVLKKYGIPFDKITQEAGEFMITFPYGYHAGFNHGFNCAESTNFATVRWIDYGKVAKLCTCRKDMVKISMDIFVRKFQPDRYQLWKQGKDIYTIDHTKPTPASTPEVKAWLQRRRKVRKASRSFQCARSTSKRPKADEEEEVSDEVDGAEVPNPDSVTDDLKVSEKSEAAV
# NR2E3 ag-2 = NR2E3 agonists in two-hybrid cells, primary screen, cell-based, luminescence, CHO-S, Gal4-NCOR/VP16-NR2E3; 0.35% of 360,000 active; inhibition of corepressor binding, % at 3.98 µM; luciferase; Photoreceptor-specific nuclear receptor (Homo sapiens), Q9Y5X4;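 active = inhibition above the mean of all tested compounds plus 3 SD, cut at about 70% in these data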;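 also: 0% = DMSO with NR2E3 transfected cells and 100% = cells lacking NR2E3 construct; higher means lower luciferase signal from less NR2E3 corepressor binding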
# SMARCA2 act = SMARCA2 (BRM) function activators, primary screen, cell-based, luminescence, high throughput | 1% of 370,000 active | MG213 cells, MMTV-luciferase reporter, dexamethasone, overnight | activation, % at 9.1 µM; in the data active = activation above about 7.8%;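 also: 0% = vehicle wells and 100% = reference activator wells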
# DAX1 inh-2 = DAX1 (NR0B1) inhibitors on StAR promoter, primary screen, cell-based, luminescence, SF-1 (NR5A1), full-length DAX-1. inhibition, % at 6.8 µM. HEK293T StAR-luciferase reporter, SF-1/DAX-1 repression relief. 1.1% of 370,000 active;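 active = inhibition above the mean over all tested compounds plus 3 SD, cut at about 3.6% in these data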;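 also: 0% = DAX-1 cells with DMSO and 100% = cells lacking DAX-1 with DMSO; higher inhibition means more luminescence from relief of DAX-1 repression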
# An asterisk follows results filed as active; . = no result shown.
SMILES,NR2E3 ag-1,DAX1 inh-1,JMJD2C inh,NR2E3 ag-2,SMARCA2 act,DAX1 inh-2
COc1ccc2oc(C(=O)OCC(=O)N3CCCCC3)c(C)c2c1,0,4.9*,3,-3,-1,2
Cc1ccccc1OCC(=O)N1N=C(C(F)(F)F)CC1(O)C(C)(C)C (stereo not drawn),0,-1,-4,-26,3,0
CCCCNC(=O)C[C@H]1C[C@@]2(C(=O)OC)C(=C[C@H](C3CCCC3)O[C@@H]2C)N(Cc2ccc(Cl)cc2Cl)C1=O,.,.,.,.,-4,-1
Cc1cccc(S(=O)(=O)Nc2ccc(-c3cn4ccccc4n3)cc2)c1,0,-1,1,-49,-2,-1
C/C(=N\NC(=O)c1ccccc1)c1c(C)[nH]n(-c2ccccc2)c1=O,3,4.8*,6,-88,1,1
CC(C)c1ccc(/C=C/C(=O)O)cc1,3,4.3*,32,-1,-4,1
O=C(COc1ccc(Br)cc1Br)NC(=O)NC1CCCC1,-4,4,-2,-136,6,4.0*
CC1CN(C2=NC(=O)/C(=C3/C(=O)N(Cc4ccc(F)cc4)c4ccccc43)S2)CC(C)O1 (stereo not drawn),2,0,-10,-29,-1,0
CCn1c(SCC(=O)Nc2nc(C)cs2)nnc1-c1ccncc1,-1,0,54*,-16,-2,1
O=C(/C=C/Nc1ccc(F)c(Cl)c1)c1ccco1,2,4,3,-92,8,1
C=CCOc1ccc(CNc2ccc(NC(=O)CCC)cc2)cc1OCC,-6,4.5*,-4,-11,5,-1
O=C(CC(=O)c1ccccc1)Nc1ccccc1,-4,4.5*,5,-97,6,1
Cn1nnnc1SCC(=O)Nc1ccccc1N1CCOCC1,2,0,9,-4,0,-1
COC(=O)[C@]12C[C@H](CC(=O)NCC34CC5CC(CC(C5)C3)C4)C(=O)N(Cc3ccc(Cl)cc3Cl)C1=C[C@H](C(C)C)O[C@@H]2C1CC1,.,.,.,.,-3,0
O=[N+]([O-])c1cnn(-c2nc(-c3cccs3)cc(C(F)(F)F)n2)c1,-4,4.7*,-2,-15,-4,0
CCOc1ccc(NS(=O)(=O)c2cc(NC(=O)CCC(=O)c3cccs3)ccc2Cl)cc1,3,5.8*,-2,-37,2,0
COC(=O)[C@]12C[C@H](CC(=O)N3CCCC3)C(=O)N(Cc3ccccc3)C1=C[C@H](COCc1ccccc1)O[C@@H]2C,.,.,.,.,-2,-1
CC(C)(C)c1ccc(C(=O)Nc2cccc(S(=O)(=O)NC3=NCCC3)c2)cc1,3,0,-9,-59,4,4.0*
Clc1ccc(-n2c(SCc3cccc4ccccc34)nnc2-c2ccccn2)cc1,.,.,.,.,-7,-2
CN(C)CCNc1ccc2nnn3c4ccc(O)cc4c(=O)c1c23,.,0,.,-30,4,-3
N#C/C(=C\c1ccccc1)C(=O)Nc1ccccn1,-5,1,10,-19,1,0
O=C(NCCc1ccccc1)OCc1cn(-c2ccccc2Cl)nn1,.,.,.,.,-2,1
Nc1ccc2c(c1)C(=O)c1ccccc1-2,-11,6.1*,-7,-12,-2,0
O=C(O)c1cccc(COc2ccc3c(c2)CCC3)c1,3,-9,-1,-171,1,3.6*
Nc1ccc2c(c1)C(=O)c1ccc(Br)cc1-2,.,-1,.,-16,-2,-1
SMILES,NR2E3 ag-1,DAX1 inh-1,JMJD2C inh,NR2E3 ag-2,SMARCA2 act,DAX1 inh-2
C/C(=N\N1C(=O)c2ccccc2NC1c1ccco1)c1ccccc1O (stereo not drawn),0,6.1*,3,-52,3,3
Cn1c(=O)n(C)c2cc(/C=N/NC(=O)c3ccc(Cl)cc3)ccc21,2,4.6*,-2,-27,-2,0
COc1ccc(NC(=O)Nc2ccccc2C(=O)N2CCCC2)cc1OC,.,.,.,.,-5,1
COC[C@@H]1CCCN1c1cccc2c1S(=O)(=O)N1CC[C@H](C1)O2,.,.,.,.,-2,0
c1cncc(-c2nc(-c3ccc4c(c3)OCCO4)cs2)c1,2,4.6*,-8,-76,2,1
Cc1cc(-c2ccccc2)nc(N/N=C/c2ccc(O)cc2)n1,.,-1,.,-53,1,3.9*
CC(=O)Nc1ccc(NC(=O)c2ccco2)cc1,2,2,5,-3,6,1
O=C(C[n+]1cc(-c2ccc(F)cc2)n2c1CCC2)c1cccs1,2,6.7*,8,-122,-1,0
CSc1nnc2sc3cc(C)ccc3n12,.,1,.,-39,2,-1
Cc1cccc(NC(=O)CN2C(=O)CCSc3ccccc32)c1C,.,.,.,.,-5,0
Cc1nnc(NC(=O)C2CC(=O)N(c3ccc4c(c3)OCCO4)C2)s1 (stereo not drawn),6,0,7,10,4,0
CCCCCCN1CCS(=O)(=O)N(Cc2ccc(Cl)cc2)C(C(=O)OC)C1 (stereo not drawn),.,.,.,.,0,0
O=c1c2c3c(sc2nc(NCCOCCO)n1Cc1ccco1)CCCCC3,-1,2,-21,-15,0,0
COc1ccccc1-n1cnnc1SCC(=O)Nc1cc(C(C)(C)C)nn1-c1ccccc1,2,-2,6,12,-3,-2
Cc1cccc(CN2CCN(C(=S)Nc3ccccc3)CC2)c1,2,11*,5,-7,-1,1
Cc1[nH]c2ccccc2c1Cc1nnc(SCC(N)=O)o1,-1,4.7*,-4,-40,-2,1
c1coc(CNc2c3c(nc4ncnn24)CCCC3)c1,-4,0,-22,11,-2,-1
CCOc1ccc(C(=O)Nc2ccc(N3CCN(C(C)=O)CC3)cc2)cc1[N+](=O)[O-],1,-2,10,-15,-2,-1
COC(=O)C1=C(C)N(c2ccc(OC)cc2)C(C)=C(C(=O)OC)C1c1ccccc1,3,4.9*,-4,-15,-4,0
COc1cccc(CC(NC(C)=O)C(=O)NC2CCN(c3nnnn3-c3ccccc3)CC2)c1 (stereo not drawn),-2,4.3*,-3,9,-1,0
CC(C)(C)OC(=O)N1CCNc2ccccc2C1,1,-2,-1,-28,-2,0
COC(=O)C1CCCN(C(=O)C2CCN(S(=O)(=O)c3ccccc3[N+](=O)[O-])CC2)C1 (stereo not drawn),.,.,.,.,-3,0
O=C(Nc1cccc(F)c1)OC1CC2CC1[C@H]1CCCCN1[C@H]2Cc1ccccc1 (stereo partly drawn),.,.,.,.,-1,0
